Data set [1] deals with Radical scavenging activity. Description: Antioxidant activity assessed as DPPH free radical scavenging activity at 1 uM after 2 mins by spectrophotometry. The class given is functional. (In general: Loss of DPPH colour is used to gauge radical scavenging.)
Data set [2] deals with Radical scavenging activity. Kind of data set: Antioxidant activity assessed as DPPH free radical scavenging activity at 1 uM after 4 mins by spectrophotometry. The class given is functional.
In data set [3] the test system is Radical scavenging activity. Description: Antioxidant activity assessed as DPPH free radical scavenging activity at 1 uM after 6 mins by spectrophotometry. Format: functional.
The subject of data set [4] is Radical scavenging activity. Kind of data set: Antioxidant activity assessed as DPPH free radical scavenging activity at 1 uM after 8 mins by spectrophotometry. The class given is functional.
Data set [5] relates to Radical scavenging activity. Kind of data set: Antioxidant activity assessed as DPPH free radical scavenging activity at 1 uM after 10 mins by spectrophotometry. Format: functional.
The test system of data set [6] is THP-1. Kind of data set: Antiinflammatory activity in LPS-stimulated human THP1 cells assessed as inhibition of TNFalpha formation at 10 uM pretreated 30 mins before LPS challenge measured after 24 hrs by ELISA. Format: functional. More on the design: scale not given: the % may be the effect or the level left. The method in brief:
(§1)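 PMA-differentiated human THP-1 cells in RPMI 1640 with 10% FBS, penicillin and streptomycin. Compound or vehicle (0.5% DMSO) was added for 30 min at 37 °C, then E. coli 0127:B8 LPS. Cells were incubated 24 h at 37 °C, 5% CO2. Supernatant TNF-α and IL-6 were measured by ELISA. Percent inhibition of release was calculated versus control.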
A general note: ELISA stands for enzyme-linked immunosorbent assay.

Data set [7] concerns THP-1. Description: Antiinflammatory activity in LPS-stimulated human THP1 cells assessed as inhibition of IL6 formation at 10 uM pretreated 30 mins before LPS challenge measured after 24 hrs by ELISA. On the set-up: scale not given: the % may be the effect or the level left. The class given is functional. The method in brief:
as §1

The test system of data set [8] is THP-1. Description: Antiinflammatory activity in LPS-stimulated human THP1 cells assessed as inhibition of IL6 formation at 1 uM pretreated 30 mins before LPS challenge measured after 24 hrs by ELISA. Format: functional. On the set-up: scale not given: the % may be the effect or the level left. The method in brief:
as §1

The nature of data set [9]: Cytotoxicity against LPS-stimulated human THP-1 cells at 10 uM after 24 hrs by CCK-8 assay. To be noted: THP-1, 24 h. Background: Tetrazolium dyes change colour on reduction, which living cells bring about.
Data set [10] deals with Radical scavenging activity. Description: Antioxidant activity assessed as DPPH free radical scavenging activity at 1 mM after 20 mins by spectrophotometry.

Calls of active or inactive are those of the source. The rule behind the calls is not given here.

Take `COc1cc(OC)c(C(=O)c2cccc(F)c2)c(O)c1CN1CCCCC1`: the Activity in data set [1] stood at 4.2%; in data set [2], 5.98%; in data set [3], 9.25%; in data set [4] it was 11.8%; in data set [5] it was 13.7%; in data set [6] it was 0%. The Activity in data set [7] turned out to be 87%; in data set [8], 30%; in [9], 27%; in data set [10], 24.7%.
As for `COc1cc(OC)c(C(=O)c2cccc(F)c2)c(O)c1CN1CCN(C)CC1`, the Activity in data set [1] turned out to be 9.5%; in data set [2], 15.8%; in [3], 18.5%; in data set [4] it was 19.4%; in [5], 22.6%; in data set [6], 54%. Also, the Activity in data set [7] was 97%; in [8] it was 47%; in data set [9], 22%; in data set [10], 40.4%.
Consider `COc1cc(OC)c(C(=O)c2ccccc2Br)c(O)c1CN1CCOCC1`, for which the Activity in data set [1] worked out at 0.8%; in [2], 1.2%; in [3] it was 1.9%; in [4] it was 2.11%; in data set [5] it was 2.95%; in [6], 65%. For the same compound, the Activity amounted to 97% in data set [7], 19% in data set [8], 66% in data set [9] and 6.23% in data set [10].
On to `COc1cc(O)c(C(=O)c2cccc(Cl)c2)c(OC)c1`, for which the Activity worked out at 3.21% in data set [1]; 3.9% in data set [2]; 4.2% in data set [3]; 6.52% in data set [4]; 7.6% in [5]; 0% in data set [6]. In addition, the Activity came out at 78% in data set [7], 31% in data set [8], 49% in data set [9] and 16.4% in data set [10].
Take `O=C(O)c1cc(O)c(O)c(O)c1`: the Activity in data set [1] came to 18.2%; in data set [2], 22.7%; in data set [3] it was 19.4%; in [4] it was 38.4%; in data set [5], 46.9%.
Turning to `COc1cc(OC)c(C(=O)c2ccccc2F)c(O)c1CN1CCCCC1`, the Activity worked out at 13.7% in data set [1]; 16.9% in [2]; 23% in data set [3]; 28.9% in data set [4]; 34.6% in data set [5]; 0% in [6]. For the same compound, the Activity in data set [7] was determined as 84%; in data set [8], 18%; in data set [9] it was 31%; in [10], 73.3%.
As for `COc1cc(OC)c(C(=O)c2cccc(Cl)c2)c(O)c1CN1CCCCC1`, the Activity in [1] stood at 9.2%; in [2], 11.4%; in data set [3], 14.8%; in data set [4], 20.9%; in [5] it was 22.8%; in data set [6], 11%. Moreover, the Activity in [7] was found to be 83%; in [8], 33%; in data set [9], 31%; in [10], 45.3%.
On to `COc1cc(OC)c(C(=O)c2ccccc2F)c(O)c1CN1CCN(C)CC1`, for which the Activity is 3.3% in data set [1]; 3.95% in data set [2]; 4% in data set [3]; 5.4% in data set [4]; 6.2% in [5]; 19% in [6]. In addition, the Activity was determined as 83% in [7], 21% in [8], 40% in data set [9] and 17.5% in data set [10].
Consider `COc1cc(OC)c(C(=O)c2cccc(Cl)c2)c(O)c1CN1CCOCC1`, for which the Activity in data set [1] turned out to be 5.52%; in data set [2], 6.44%; in data set [3], 9.45%; in data set [4], 14.6%; in data set [5], 15.9%; in data set [6], 1%. Further, the Activity in [7] came out at 83%; in data set [8], 42%; in data set [9], 39%; in [10], 33.4%.
Turning to `COc1cc(O)c(C(=O)c2ccccc2Br)c(OC)c1`, the outcome in [1], in [2], in data set [3], in data set [4], in data set [5] and in data set [10] was inactive. Moreover, the Activity is listed as 11% in data set [6], 72% in data set [7], 7% in data set [8] and 43% in data set [9].
In the case of `COc1cc(OC)c(C(=O)c2ccccc2Br)c(O)c1CN1CCCCC1`, the Activity worked out at 10.8% in data set [1]; 14.2% in [2]; 17.7% in [3]; 25.4% in [4]; 32.5% in data set [5]; 78% in data set [6]. Further, the Activity in data set [7] came out at 98%; in data set [8], 22%; in data set [9] it was 61%; in [10] it was 64.4%.
On to `COc1cc(O)c(C(=O)c2ccccc2F)c(OC)c1`, for which the Activity in data set [1] was 8.2%; in data set [2], 12.5%; in data set [3] it was 13.6%; in data set [4], 16.8%; in data set [5], 18.9%; in data set [6] it was 47%. Also, the Activity worked out at 71% in data set [7], 11% in data set [8], 53% in data set [9] and 32.4% in data set [10].
Turning to `COc1cc(O)c(C(=O)c2cccc(F)c2)c(OC)c1`, the outcome in data set [1], in data set [2], in data set [3], in [4], in [5] and in [10] was inactive. For the same compound, the Activity turned out to be 0% in data set [6], 81% in [7], 38% in data set [8] and 24% in [9].
As for `COc1cc(OC)c(C(=O)c2ccccc2Br)c(O)c1CN1CCCC1`, the result in data set [1], in data set [2], in [3], in data set [4], in data set [5] and in data set [10] was inactive. Moreover, the Activity in data set [6] was 99%; in data set [7], 100%; in data set [8] it was 19%; in [9], 84%.
For the compound `COc1cc(OC)c(C(=O)c2cccc(Cl)c2)c(O)c1CN1CCN(C)CC1`, the result in [1], in data set [2], in data set [3], in data set [4], in data set [5] and in data set [10] was inactive. In addition, the Activity in data set [6] was 100%; in [7] it was 100%; in data set [8], 54%; in data set [9], 77%.
For `COc1cc(OC)c(C(=O)c2ccccc2F)c(O)c1CN1CCCC1`, the Activity in data set [1] amounted to 3.6%; in data set [2], 4.24%; in data set [3], 6.45%; in [4], 9.5%; in [5], 11.9%; in data set [6], 10%. Moreover, the Activity in data set [7] is 87%; in data set [8], 15%; in data set [9], 27%; in [10], 24.8%.

The values are drawn from ChEMBL document CHEMBL1156322, “Synthesis and biological evaluation of nitrogen-containing benzophenone analogues as TNF-alpha and IL-6 inhibitors with antioxidant activity” (Bioorg Med Chem Lett, 2010).
